Laboratory results from ChEMBL document CHEMBL4342468, “Evolution of a 4-Benzyloxy-benzylamino Chemotype to Provide Efficacious, Potent, and Isoform Selective PPARα Agonists as Leads for Retinal Disorders” (J Med Chem, 2020).

Experiments:
[1] = target: T1, Peroxisome proliferator-activated receptor alpha (Homo sapiens) (UniProt Q07869); test: Agonist activity at human PPARalpha expressed in nonhuman mammalian cells assessed as maximal increase in receptor transcriptional activity incubated for 22 to 24 hrs by luciferase reporter gene assay relative to GW590735; format: cell-based
T1 sequence (whole entry): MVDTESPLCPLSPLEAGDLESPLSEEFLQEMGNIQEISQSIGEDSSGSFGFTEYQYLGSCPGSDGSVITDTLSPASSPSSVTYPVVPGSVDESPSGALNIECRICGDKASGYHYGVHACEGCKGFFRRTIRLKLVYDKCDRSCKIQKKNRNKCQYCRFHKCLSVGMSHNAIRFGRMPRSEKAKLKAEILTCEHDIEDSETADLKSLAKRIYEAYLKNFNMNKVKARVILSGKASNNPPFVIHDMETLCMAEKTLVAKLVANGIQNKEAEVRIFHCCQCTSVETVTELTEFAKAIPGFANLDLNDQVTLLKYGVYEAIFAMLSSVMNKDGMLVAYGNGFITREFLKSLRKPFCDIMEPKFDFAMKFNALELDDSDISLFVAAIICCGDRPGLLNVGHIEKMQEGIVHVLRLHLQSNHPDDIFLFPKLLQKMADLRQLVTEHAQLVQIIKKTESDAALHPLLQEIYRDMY

[2] = target: T2, Peroxisome proliferator-activated receptor delta (Homo sapiens, UniProt Q03181); test: Agonist activity at human PPARdelta expressed in nonhuman mammalian cells assessed as increase in receptor transcriptional activity incubated for 22 to 24 hrs by luciferase reporter gene assay; format: cell-based
T2 sequence (Q03181 whole entry): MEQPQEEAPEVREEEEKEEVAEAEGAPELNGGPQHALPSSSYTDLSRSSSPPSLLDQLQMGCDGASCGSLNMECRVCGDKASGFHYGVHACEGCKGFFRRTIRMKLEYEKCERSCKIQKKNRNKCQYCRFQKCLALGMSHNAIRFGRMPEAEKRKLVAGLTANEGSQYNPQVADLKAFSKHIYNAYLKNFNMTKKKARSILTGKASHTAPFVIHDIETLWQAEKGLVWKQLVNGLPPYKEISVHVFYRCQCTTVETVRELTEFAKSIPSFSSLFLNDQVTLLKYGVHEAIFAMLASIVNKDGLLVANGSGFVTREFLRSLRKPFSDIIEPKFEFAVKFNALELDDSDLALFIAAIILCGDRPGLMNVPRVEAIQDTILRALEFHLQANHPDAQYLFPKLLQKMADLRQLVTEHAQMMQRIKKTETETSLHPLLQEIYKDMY

[3] = target: T3, Peroxisome proliferator-activated receptor alpha (Homo sapiens, UniProt Q07869)
T3 sequence (Q07869 whole entry): T1 sequence (whole entry)

Homo sapiens [4] = species on record: Homo sapiens; test: Selectivity index, ratio of EC50 for human PPARdelta expressed in nonhuman mammalian cells to EC50 for human PPARalpha expressed in nonhuman mammalian cells measured after 22 to 24 hrs by luciferase reporter gene assay; format: cell-based
Outline: (§1)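 Reporter cells (non-human mammalian) expressing human PPARα, γ or δ linked to a luciferase reporter were pre-incubated 4–6 h at 37 °C, 5% CO2 in medium with 10% charcoal-stripped FBS. SI = EC50(PPARγ or δ)/EC50(PPARα).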

Homo sapiens [5] = species on record: Homo sapiens; test: Selectivity index, ratio of EC50 for human PPARgamma expressed in nonhuman mammalian cells to EC50 for human PPARalpha expressed in nonhuman mammalian cells measured after 22 to 24 hrs by luciferase reporter gene assay; format: cell-based; outline: as §1
[6] = target: T4, Peroxisome proliferator-activated receptor gamma (Homo sapiens, UniProt P37231); test: Agonist activity at human PPARgamma expressed in nonhuman mammalian cells assessed as increase in receptor transcriptional activity incubated for 22 to 24 hrs by luciferase reporter gene assay; format: cell-based
T4 sequence (P37231 whole entry): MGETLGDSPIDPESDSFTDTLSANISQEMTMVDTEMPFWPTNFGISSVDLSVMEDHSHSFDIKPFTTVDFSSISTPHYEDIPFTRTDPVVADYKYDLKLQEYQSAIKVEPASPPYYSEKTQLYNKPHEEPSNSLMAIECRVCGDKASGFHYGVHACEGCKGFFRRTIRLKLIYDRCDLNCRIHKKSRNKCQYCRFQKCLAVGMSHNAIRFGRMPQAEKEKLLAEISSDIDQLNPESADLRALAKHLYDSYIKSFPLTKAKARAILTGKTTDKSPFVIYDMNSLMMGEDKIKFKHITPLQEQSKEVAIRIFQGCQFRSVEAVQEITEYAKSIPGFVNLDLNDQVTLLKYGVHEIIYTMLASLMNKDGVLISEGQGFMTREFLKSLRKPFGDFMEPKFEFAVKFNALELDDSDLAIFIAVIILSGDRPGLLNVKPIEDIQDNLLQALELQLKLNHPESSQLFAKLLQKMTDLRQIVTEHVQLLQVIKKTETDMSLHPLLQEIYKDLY
Outline: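 Reporter cells (nonhuman mammalian, engineered PPAR receptor with luciferase linked to response promoter) pre-incubated 4–6 h at 37 °C, 5% CO2 in medium with 10% charcoal-stripped FBS. Medium replaced with compound-containing screening medium, 22–24 h at 37 °C, then luciferase detection reagent, luminescence read. Multi-point dose-response for EC50; mean ± SEM of at least two separate experiments in triplicate.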

[7] = target: T1, Peroxisome proliferator-activated receptor alpha (Homo sapiens); test: Binding affinity to His tagged PPARalpha LBD (unknown origin) expressed in Escherichia coli Rosetta (DE3) assessed as change in entropy at 25 degree C by isothermal titration calorimetry
[8] = target: T1, Peroxisome proliferator-activated receptor alpha (Homo sapiens); test: Binding affinity to His-tagged PPARalpha LBD (unknown origin) expressed in Escherichia coli Rosetta (DE3) assessed as change in enthalpy at 25 degree C by isothermal titration calorimetry
Rattus norvegicus = test: Protection against STZ-induced diabetic retinopathy Brown Norway rat model assessed as reduction in vascular leakage by measuring retinal vascular permeability at 23 mg/kg, ip administered daily for 4 weeks starting at 2 weeks post STZ challenge measured per mg of total retinal protein by Evan blue dye based assay (reference value: 0.090 +/- 0.015 microg); format: functional
Outline: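 Male Brown Norway rats aged 8 weeks (legend: 7–8 weeks) made diabetic with STZ 55 mg/kg i.p.; blood glucose >350 mg/dl at day 3. Starting 2 weeks after STZ, daily i.p. compound or same-volume vehicle for 4 weeks. Under ketamine/xylazine, Evans blue 30 mg/ml at 1 µl/g given i.v. via femoral vein and circulated 2 h. Perfusion with 1% paraformaldehyde in citrate buffer, pH 4.2, at 37°C. Retina extracted in formamide 18 h at 70°C, ultracentrifuged, A620 read. Dye amount from a standard curve, normalized to total protein. Groups compared by Student's t-test, mean ± SD.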

[9] = Toxicity in STZ-induced diabetic retinopathy Brown Norway rat model assessed as liver weight at 23 mg/kg, ip administered daily for 4 weeks starting at 2 weeks post STZ challenge relative to body weight (reference value: 4.36 +/- 0.37%); format: organism-based; settings: in vivo

SMILES	fold change (FC) [1]	EC50 [3] [µM]	other results
C[C@H](Oc1ccc(CNc2cccc(C(=O)O)c2)cc1)c1ccc(F)cc1	1.6		
O=C(O)c1cc(Br)cc(NCc2ccc(OCc3ccc(F)cc3)cc2)c1	1.4	1.12	EC50 [2]: > 100 µM; Ratio EC50 (Homo sapiens [4]): > 100; Ratio EC50 (Homo sapiens [5]): > 100; EC50 [6]: > 100 µM
Cc1cc(CNc2cc(F)cc(C(=O)O)c2)ccc1OCc1ccc(F)cc1	1.5		
O=C(O)c1cccc(NCc2ccc(OCc3cc(F)cc(F)c3)cc2)c1	1.1		
O=C(O)c1cccc(NCc2ccc(OCc3ccc(F)cc3)c(OCc3ccc(F)cc3)c2)c1	1.4	0.81	
O=C(O)c1cccc(NCc2ccc(OCc3ccc(C(F)(F)F)cc3)cc2)c1	0.9	0.96	
Cc1cc(CNc2cccc(C(=O)O)c2)ccc1OCc1cc(F)cc(F)c1	1.6		
COc1ccc(COc2ccc(CNc3cccc(OC(C)(C)C(=O)O)c3)cc2)cc1	1.8		
CC(C)(Oc1cccc(NCc2ccc(OCc3ccc(F)cc3)cc2)c1)C(=O)O	2		
O=C(O)c1cccc(NCc2ccc(OCc3ccc(F)cc3)c(Cl)c2)c1	1.5		
O=C(O)c1cccc(NCc2ccc(OCc3ccccc3F)cc2)c1	1		
Cc1cc(CNc2cccc(C(=O)O)c2)ccc1OCc1ccc(I)cc1	1.5		
Cc1cc(CNc2cccc(C(=O)O)c2)ccc1OCc1ccc(Cl)cc1	1.2		
Cc1cc(OCc2ccc(F)cc2)ccc1CNc1cccc(C(=O)O)c1	1.2	1.45	
O=C(O)c1cccc(NCc2ccc(OCc3ccc(F)cc3)cc2OCc2ccc(F)cc2)c1	1.2	0.93	
CC(C)(Oc1ccc(CNc2cccc(C(=O)O)c2)cc1)c1ccc(F)cc1	0.8	8.52	
O=C(O)c1cc(F)cc(NCc2ccc(OCc3ccc(F)cc3)cc2)c1	1.1	0.58	EC50 [2]: > 100 µM; Ratio EC50 (Homo sapiens [4]): > 170; Ratio EC50 (Homo sapiens [5]): > 170; EC50 [6]: > 100 µM
Cc1cc(CNc2cccc(C(=O)O)c2)ccc1OCc1ccc(Br)cc1	1.3		
O=C(O)c1cc(Cl)cc(NCc2ccc(OCc3ccc(F)cc3)cc2)c1	1.1		
O=C(NO)c1cccc(NCc2ccc(OCc3ccc(F)cc3)cc2)c1	0.6		
O=C(O)c1cccc(NCc2ccc(OCc3cccc(F)c3)cc2)c1	1.2	1.18	
O=C(O)c1cccc(NCc2ccc(OCc3ccc(F)cc3F)cc2)c1	1.2	0.54	EC50 [2]: > 100 µM; Ratio EC50 (Homo sapiens [4]): > 175; Ratio EC50 (Homo sapiens [5]): > 175; EC50 [6]: > 100 µM
O=C(O)c1cccc(NCc2ccc(OCCc3ccccc3)cc2)c1	0.9		
CN(Cc1ccc(OCc2ccc(F)cc2)cc1)c1cccc(C(=O)O)c1	1.7	0.9	
Cc1cc(CN(C)c2cccc(C(=O)O)c2)ccc1OCc1ccc(F)cc1	2.1	0.067	

SMILES	fold change (FC) [1]	EC50 [3] [µM]	other results
O=C(O)c1cc(F)cc(NCc2ccc(OCc3ccc(F)cc3)c(Cl)c2)c1	1.8	0.052	
Cc1cc(CNc2cccc(OC(C)(C)C(=O)O)c2)ccc1OCc1ccc(F)cc1	1.6		
O=C(O)c1cccc(NCc2ccc(OCc3ccc(I)cc3)cc2)c1	1.1	1.45	
O=C(O)c1cccc(NCc2ccc(OCc3ccc(F)cc3)c(F)c2)c1	1.7		
O=C(O)c1cccc(NCc2ccc(OCc3ccc(F)c(F)c3)cc2)c1	1.2	0.36	
Cc1cc(CNc2cccc(C(=O)O)c2)ccc1OCc1ccc(F)cc1F	1.4		
O=C(O)c1cccc(NCc2ccc(OCc3ccc(Cl)cc3)cc2)c1	1.5	0.83	
CS(=O)(=O)Nc1cccc(NCc2ccc(OCc3ccc(F)cc3)cc2)c1	0.1		
CC(C)(Sc1cccc(NCc2ccc(OCc3ccc(F)cc3)cc2)c1)C(=O)O	1.1		
COc1ccc(CCOc2ccc(CNc3cccc(C(=O)O)c3)cc2)cc1	0.9		
O=C(O)c1cc(NCc2ccc(OCc3ccc(F)cc3)cc2)ccc1F	1.2	1.61	
NS(=O)(=O)c1cccc(NCc2ccc(OCc3ccc(F)cc3)cc2)c1	0.1		
N#Cc1ccc(COc2ccc(CNc3cccc(C(=O)O)c3)cc2)cc1	1		
Cc1cc(CNc2cccc(C(=O)O)c2)ccc1OCc1ccc(F)c(F)c1	1.6		
Fc1ccc(COc2ccc(CNc3cccc(-c4nnn[nH]4)c3)cc2)cc1	1.6		
CC(C)(Oc1cccc(NCc2ccc(OCc3ccc(C(F)(F)F)cc3)cc2)c1)C(=O)O	1.2		
O=C(O)c1cccc(NCc2ccc(OCc3ccc(F)cc3)cc2)c1	1.3		-TdeltaS [7]: 0.98 kcal/mol; EC50 [2]: > 100 µM; deltaH [8]: -8.18 kcal/mol; EC50 [6]: > 100 µM
Cc1ccc(C(=O)O)cc1NCc1ccc(OCc2ccc(F)cc2)cc1	0.3		
OB(O)c1cccc(NCc2ccc(OCc3ccc(F)cc3)cc2)c1	0.1		
C[C@@H](Oc1ccc(CNc2cccc(C(=O)O)c2)cc1)c1ccc(F)cc1	0.6	25.6	
O=C(O)c1cccc(NCc2ccc(OCc3ccc(Br)cc3)cc2)c1	1.3	0.97	
CC(C)(Oc1ccc(C(=O)c2ccc(Cl)cc2)cc1)C(=O)O [FENOFIBRIC ACID]			Activity (Rattus norvegicus): 0.059 µg; Activity [9]: 5.79%
O=C(O)c1ccc(NCc2ccc(OCc3ccc(F)cc3)cc2)cc1	0.4		
Cc1nc(-c2ccc(C(F)(F)F)cc2)sc1C(=O)NCc1ccc(OC(C)(C)C(=O)O)cc1	1		-TdeltaS [7]: 4.9 kcal/mol; deltaH [8]: -14.1 kcal/mol
CC(C)(Oc1ccc(NCc2ccc(OCc3ccc(F)cc3)cc2)cc1)C(=O)O	1.8		
